Results on 14 molecules are retold here after PubChem BioAssay.

Structures are written as SMILES. Activity calls are given as the source filed them.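 How the source made its calls, unless noted: active means viability loss from added drug above about 55%, and viability with drug at most 40%, in both replicates (limit read from the data, passing the limit was not always enough); inconclusive means both conditions met in only one replicate; inactive means neither replicate meets both conditions.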

Experiment [1] is described as follows: Her2 expression decrease, cell viability multiplex – SKBR3 breast tumor cells, AlphaScreen, ATP viability, primary screen (AID 461;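 active means Her2 level under about 52% in both replicate screens, with viability over 70% of control, limit read from the data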;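 on Her2 level: lower value means less Her2 protein in the cells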;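 on viability: percent of carrier control wells set as 100% viability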). The conditions noted are these: SKBR3 Her2 protein level, 18-24 h, measured here: SKBR3 viability, ATP luminescence, at 10 µM. For orientation: Alpha assays give light when donor and acceptor beads are brought close together.
Experiment [2] addresses Receptor tyrosine-protein kinase erbB-2 (Homo sapiens) (UniProt P04626). The experiment is described as above. The conditions noted are these: 18-24 h, at 10 µM, stronger effect = lower value.
A short description of experiment [3]: reduced viability of SK-BR-3 breast cancer cells – cell-based, 24 h, human, pilot screen (AID 572;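 active means viability at or below 10% of carrier control in both of two separate runs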;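 further: compound exposure lasted between 18 and 24 h rather than exactly 24 h; 100% = carrier-treated control wells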). The conditions noted are these: SK-BR-3 viability, CellTiter-Glo luminescence, at 10 µM, stronger effect = lower value. A general note: ATP-based viability assays read luminescence as a measure of living cells.
Experiment [4] in a line: HUVEC growth inhibition – cell-based, human, primary screen (AID 575;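 active means viability at or below 30% in both replicate assays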;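 further: 100% = median of untreated cell wells with 0.1% DMSO on each plate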). The settings on record: HUVEC proliferation, CellTiter-Glo luminescence, 72 h; at 10 µM; stronger effect = lower value. Summed up:
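Test system: primary human umbilical vein endothelial cells. Quantity: 1250 cells/well. Compound: single 10 µM dose, 0.1% DMSO, from 5x medium stock. Timing: 72 h treatment at 37 °C. Detection: ATP-based CellTiter-Glo luminescent read. Benchmarks: vehicle and MePR control wells. Format: 384-well plates coated with collagen.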

A short description of experiment [5]: H69AR cell proliferation blockers – human, duplicate replicates, primary screen (AID 580;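 active means viability at or under a set limit in both replicates, limit being median viability minus 3 SD, cut at about 48% in these data, passing the limit was not always enough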;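 further: 100% = mean luminescence of untreated wells and 0% = no signal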). The settings on record: H69AR lung tumor cells viability, ATP luminescence, 72 h; at 10 µM; stronger effect = lower value.
Experiment [6] is described as follows: MRP1 drug-resistance reversers in H69AR cells – cell-based, doxorubicin co-treatment, pilot screen (AID 601). The conditions noted are these: CellTiter-Glo, 72 h, at 10 µM; for differential viability (reversal): stronger effect = higher value.
The nature of experiment [7]: yeast transport mutant growth inhibition pilot in 384-well plates, post-Golgi transport modulator project (AID 636; in the data active means inhibition above about 31%). The conditions noted are these: absorbance 615 nm, about 18 h, stronger effect = higher value.
Experiment [8] can be described thus: growth suppression of yeast trafficking mutant, preliminary HTS, modulators of trafficking downstream of Golgi apparatus project, 1536-format plate, OD 615 nm (AID 637; in the data active means inhibition above about 30%). The settings on record: yeast transport mutant growth, absorbance 615 nm, 18 h; stronger effect = higher value.
Where [9] appears, read: H69AR cells + 2 uM doxorubicin, measured here: viability with 2 uM doxorubicin, stronger effect = lower value.
Setting [10] is: H69AR cells, compound alone cytotoxicity.

Chain of Receptor tyrosine-protein kinase erbB-2 (Homo sapiens) (P04626 whole entry, looked up): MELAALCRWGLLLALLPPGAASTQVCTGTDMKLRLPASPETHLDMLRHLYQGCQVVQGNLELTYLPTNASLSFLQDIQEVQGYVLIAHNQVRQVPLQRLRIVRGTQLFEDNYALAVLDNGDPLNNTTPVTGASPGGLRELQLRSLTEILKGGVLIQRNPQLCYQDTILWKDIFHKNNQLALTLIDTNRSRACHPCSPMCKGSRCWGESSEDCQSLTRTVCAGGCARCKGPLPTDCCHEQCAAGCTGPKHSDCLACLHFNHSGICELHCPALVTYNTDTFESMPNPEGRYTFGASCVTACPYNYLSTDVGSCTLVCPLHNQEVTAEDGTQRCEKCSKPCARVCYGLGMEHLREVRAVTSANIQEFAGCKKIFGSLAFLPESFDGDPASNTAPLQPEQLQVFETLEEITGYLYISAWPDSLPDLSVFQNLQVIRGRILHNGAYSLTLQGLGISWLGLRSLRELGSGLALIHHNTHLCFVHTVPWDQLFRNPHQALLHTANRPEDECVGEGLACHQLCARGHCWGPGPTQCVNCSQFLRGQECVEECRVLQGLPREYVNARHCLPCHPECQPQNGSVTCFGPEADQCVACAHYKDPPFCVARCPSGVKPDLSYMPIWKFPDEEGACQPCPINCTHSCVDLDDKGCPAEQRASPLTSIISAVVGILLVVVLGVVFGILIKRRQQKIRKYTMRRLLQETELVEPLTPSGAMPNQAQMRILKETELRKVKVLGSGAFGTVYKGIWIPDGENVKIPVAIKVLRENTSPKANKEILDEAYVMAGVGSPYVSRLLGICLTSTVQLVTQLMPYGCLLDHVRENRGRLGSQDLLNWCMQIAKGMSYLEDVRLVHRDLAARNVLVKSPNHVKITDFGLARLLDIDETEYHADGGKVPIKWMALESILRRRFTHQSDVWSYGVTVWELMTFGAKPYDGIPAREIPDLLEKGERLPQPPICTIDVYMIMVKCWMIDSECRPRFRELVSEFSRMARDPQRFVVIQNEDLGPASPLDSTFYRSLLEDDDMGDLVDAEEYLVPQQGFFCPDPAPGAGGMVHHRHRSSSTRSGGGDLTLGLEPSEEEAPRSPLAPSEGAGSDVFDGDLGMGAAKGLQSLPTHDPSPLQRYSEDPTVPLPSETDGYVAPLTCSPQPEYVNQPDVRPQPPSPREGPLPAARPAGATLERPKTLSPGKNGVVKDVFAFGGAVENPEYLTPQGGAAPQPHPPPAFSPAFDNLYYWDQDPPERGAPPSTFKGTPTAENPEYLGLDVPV

Take `O=c1c2c3c(sc2nc2sc(C4CC4)nn12)CCCC3`: the viability (commonly a read-out of living cells in per cent, often relative to untreated cells) was 110% in experiment [1]; 110% (inactive) in experiment [3]; 82.7% (inactive) in experiment [4]; 79.7% (inactive) in experiment [5]; 87.2% in experiment [6] (setting [9]); 79.7% in experiment [6] (setting [10]). For the same molecule, in experiment [2], the Her2 level was 92.5% (inactive). Also, the differential viability (reversal) in experiment [6] (H69AR cells + 2 uM doxorubicin) was -7.56% (inactive). In addition, the inhibition (as a rule, the drop in the measured response relative to a control, in per cent) was -0.39% (inactive) in experiment [7] and 20.7% (inactive) in experiment [8].

Regarding `Cc1ccccc1S(=O)(=O)Cc1ccc(C(=O)NCc2cccnc2)o1`, the viability is 93% in experiment [1]; 93% (inactive) in experiment [3]; 97.8% (inactive) in experiment [4]; 94.2% (inactive) in experiment [5]; 87.6% in experiment [6] (setting [9]); 94.2% in experiment [6] (setting [10]). For the same molecule, the Her2 level in experiment [2] was 83.5% (inactive). The differential viability (reversal) in experiment [6] (H69AR cells + 2 uM doxorubicin) was 6.61% (inactive). The inhibition in experiment [7] is -1.84% (inactive); in experiment [8], -2.91% (inactive).

`COc1ccccc1Nc1nc2ccccc2[nH]1`: the viability in experiment [1] was 92%; in experiment [3], 92% (inactive); in experiment [4] it was 86.3% (inactive); in experiment [5] it was 72.8% (inactive); in experiment [6] (setting [9]), 83.4%; in experiment [6] (setting [10]), 72.8%. For the same molecule, the Her2 level in experiment [2] was 93.5% (inactive). For the same molecule, in experiment [6] (H69AR cells + 2 uM doxorubicin), the differential viability (reversal) was -10.6% (inactive). Besides, the inhibition in experiment [7] is -9.07% (inactive); in experiment [8], -7.94% (inactive).

On to `Cc1ccc(-n2nnnc2SCC(=O)c2cc(C)n(CC3CCCO3)c2C)cc1` (stereo not given), for which the viability is 83.5% in experiment [1]; 83.5% (inactive) in experiment [3]; 70.8% (inactive) in experiment [4]; 86% (inactive) in experiment [5]; 95.7% in experiment [6] (setting [9]); 86% in experiment [6] (setting [10]). Besides, the Her2 level in experiment [2] is 106% (inactive). For the same molecule, the differential viability (reversal) in experiment [6] (H69AR cells + 2 uM doxorubicin) was -9.62% (inactive). In addition, the inhibition in experiment [7] was -5.07% (inactive); in experiment [8], 0.48% (inactive).

In the case of `CC1CCCCC1NC(=O)CCCc1nc2ccccc2c(=O)[nH]1` (stereo not given), the viability is 80.5% in experiment [1]; 80.5% (inactive) in experiment [3]; 105% (inactive) in experiment [4]; 110% (inactive) in experiment [5]; 96.2% in experiment [6] (setting [9]); 110% in experiment [6] (setting [10]). Further, the Her2 level in experiment [2] is 93.5% (inactive). The differential viability (reversal) in experiment [6] (H69AR cells + 2 uM doxorubicin) was 13.7% (inactive). In addition, the inhibition was 0.27% (inactive) in experiment [7] and 2.46% (inactive) in experiment [8].

For `O=C(N1CCCCCC1)N1CCN(S(=O)(=O)N2CCCCC2)CC1`, the viability in experiment [1] is 101%; in experiment [3] it was 101% (inactive); in experiment [4], 99.5% (inactive); in experiment [5] it was 94% (inactive); in experiment [6] (setting [9]), 99.7%; in experiment [6] (setting [10]) it was 94%. Besides, the Her2 level in experiment [2] is 91.5% (inactive). For the same molecule, the differential viability (reversal) in experiment [6] (H69AR cells + 2 uM doxorubicin) is -5.71% (inactive). In addition, the values for the inhibition in experiment [7] and in experiment [8] were -2.76% (inactive) and -2.26% (inactive), respectively.

As for `O=C(CSc1nnc(-c2cccnc2)o1)Nc1ccccn1`, the viability in experiment [1] was 92.5%; in experiment [3], 92.5% (inactive); in experiment [4], 94% (inactive); in experiment [5] it was 94.4% (inactive); in experiment [6] (setting [9]), 86.5%; in experiment [6] (setting [10]) it was 94.4%. In addition, the Her2 level in experiment [2] is 102% (inactive). Also, the differential viability (reversal) in experiment [6] (H69AR cells + 2 uM doxorubicin) is 7.92% (inactive). Also, the inhibition in experiment [7] is 0.68% (inactive); in experiment [8], 31.8% (active).

In the case of `CCOC(=O)c1c(-c2ccc(C)o2)csc1NC(=O)COC(=O)c1cccs1`, the viability in experiment [1] is 93%; in experiment [3], 93% (inactive); in experiment [4], 69.3% (inactive); in experiment [5] it was 84.4% (inactive); in experiment [6] (setting [9]) it was 79.2%; in experiment [6] (setting [10]) it was 84.4%. Moreover, the Her2 level in experiment [2] is 87.5% (inactive). The differential viability (reversal) in experiment [6] (H69AR cells + 2 uM doxorubicin) was 5.23% (inactive). The values for the inhibition in experiment [7] and in experiment [8] were 1.3% (inactive) and -3.77% (inactive), respectively.

Turning to `COc1ccccc1C(=O)N1CCNC(=O)C1CC(=O)Nc1ccc(Cl)cc1` (stereo not given), the viability in experiment [1] was 97.5%; in experiment [3], 97.5% (inactive); in experiment [4], 99.6% (inactive); in experiment [5], 95.5% (inactive); in experiment [6] (setting [9]) it was 98.3%; in experiment [6] (setting [10]), 95.5%. In experiment [2], the Her2 level is 89.5% (inactive). Also, the differential viability (reversal) in experiment [6] (H69AR cells + 2 uM doxorubicin) was -2.83% (inactive). Besides, the inhibition in experiment [7] is 1.71% (inactive); in experiment [8], -2.74% (inactive).

As for `CC(C)(C)C(=O)N=C1SC2CS(=O)(=O)CC2N1c1ccc2c(c1)OCO2` (stereo not given), the viability is 88% in experiment [1]; 88% (inactive) in experiment [3]; 104% (inactive) in experiment [4]; 106% (inactive) in experiment [5]; 95.7% in experiment [6] (setting [9]); 106% in experiment [6] (setting [10]). Also, the Her2 level in experiment [2] was 110% (inactive). Further, the differential viability (reversal) in experiment [6] (H69AR cells + 2 uM doxorubicin) was 10.5% (inactive). For the same molecule, the inhibition in experiment [7] was 0.79% (inactive); in experiment [8], -7.82% (inactive).

Regarding `N#CCCCN1C(=O)C(O)(CC(=O)c2ccc3c(c2)OCCO3)c2ccccc21` (stereo not given), the viability in experiment [1] was 100%; in experiment [3], 100% (inactive); in experiment [4], 89.5% (inactive); in experiment [5] it was 85.3% (inactive); in experiment [6] (setting [9]) it was 79.2%; in experiment [6] (setting [10]) it was 85.3%. Besides, the Her2 level in experiment [2] is 93.5% (inactive). Further, the differential viability (reversal) in experiment [6] (H69AR cells + 2 uM doxorubicin) was 6.12% (inactive). Besides, the inhibition in experiment [7] is -2.89% (inactive); in experiment [8] it was -9.03% (inactive).

As for `COc1ccccc1OCC(=O)Nc1cccc(-c2nc3ccccc3o2)c1`, the viability is 104% in experiment [1]; 104% (inactive) in experiment [3]; 52.8% (inactive) in experiment [4]; 65.1% (inactive) in experiment [5]; 79.3% in experiment [6] (setting [9]); 65.1% in experiment [6] (setting [10]). Besides, the Her2 level in experiment [2] was 78.5% (inactive). The differential viability (reversal) in experiment [6] (H69AR cells + 2 uM doxorubicin) is -14.2% (inactive). Also, the results for the inhibition in experiment [7] and in experiment [8] were -0.13% (inactive) and 23% (inactive), respectively.

For `CC1=C(C(=O)NCc2ccco2)C2(CCC(C)CC2)OC1=O` (stereo not given), the viability in experiment [1] was 89.5%; in experiment [3], 89.5% (inactive); in experiment [4], 94% (inactive); in experiment [5], 84% (inactive); in experiment [6] (setting [9]), 84.8%; in experiment [6] (setting [10]), 84%. Moreover, the Her2 level in experiment [2] is 100% (inactive). In addition, the differential viability (reversal) in experiment [6] (H69AR cells + 2 uM doxorubicin) was -0.86% (inactive). Also, the inhibition in experiment [7] was -4% (inactive); in experiment [8], -5.74% (inactive).

As to `CCc1ccc(NC(=O)C2CC(=O)N(C(C)C)C2)cc1` (stereo not given), the viability was 111% in experiment [1]; 111% (inactive) in experiment [3]; 100% (inactive) in experiment [4]; 90.8% (inactive) in experiment [5]; 94.6% in experiment [6] (setting [9]); 90.8% in experiment [6] (setting [10]). In addition, in experiment [2], the Her2 level is 104% (inactive). In addition, in experiment [6] (H69AR cells + 2 uM doxorubicin), the differential viability (reversal) is -3.8% (inactive). Further, the inhibition in experiment [7] was -4.13% (inactive); in experiment [8] it was -2.46% (inactive).
